According to ChEMBL document CHEMBL1926530, “Novel pyrazolo[1,5-a]pyridines as p110α-selective PI3 kinase inhibitors: Exploring the benzenesulfonohydrazide SAR” (Bioorg Med Chem, 2012):
Values after ≈ are worked out from the molar mass of the structure shown.

Experiments:
[1] = target: Phosphatidylinositol 4,5-bisphosphate 3-kinase catalytic subunit alpha isoform (Homo sapiens, UniProt P42336); test: Inhibition of recombinant PI3K p110alpha using L-alpha-phosphatidylinositol as substrate and [gamma33P]ATP after 60 mins by thin layer chromatographic technique
Outline: (§1)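 In-house recombinant enzyme (0.1 µg) with L-α-phosphatidylinositol in 40 mM Tris-HCl pH 7.4, 200 mM NaCl, 1 mM EDTA; DMSO 1% final. Started with 5 mM MgCl₂, 100 µM ATP plus [γ-³³P]ATP; 1 h at room temperature, stopped with 1 M HCl. Lipids extracted, separated by TLC, phosphorimaged. Nine inhibitor concentrations; two experiments, IC50 averaged.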

[2] = Cytotoxicity against human NZOV9 cells harboring PI3K p110alpha Y1021C mutant assessed as inhibition of [3H]thymidine incorporation measured after 5 days; type: functional, cell-based
Outline: (§2)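 Early-passage lines grown in α-MEM with insulin, transferrin, selenite and 5% FBS. Wells seeded with 1000 cells; inhibitor in dilution steps up to a maximum of 20. Five days under 5% O₂/5% CO₂/90% N₂, ³H-thymidine added for the last 6 h. Duplicates per dose; fit y = y₀ + ae^−bx; IC50 = 50% reduction in incorporation.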

[3] = target: Phosphatidylinositol 4,5-bisphosphate 3-kinase catalytic subunit beta isoform (Homo sapiens, UniProt P42338); test: Inhibition of recombinant PI3K p110beta using L-alpha-phosphatidylinositol as substrate and [gamma33P]ATP after 60 mins by thin layer chromatographic technique; outline: as §1
[4] = target: T1, Phosphatidylinositol 4,5-bisphosphate 3-kinase catalytic subunit delta isoform (Homo sapiens, UniProt O00329); test: Inhibition of recombinant PI3K p110delta using L-alpha-phosphatidylinositol as substrate and [gamma33P]ATP after 60 mins by thin layer chromatographic technique; outline: as §1
T1 sequence (O00329 whole entry): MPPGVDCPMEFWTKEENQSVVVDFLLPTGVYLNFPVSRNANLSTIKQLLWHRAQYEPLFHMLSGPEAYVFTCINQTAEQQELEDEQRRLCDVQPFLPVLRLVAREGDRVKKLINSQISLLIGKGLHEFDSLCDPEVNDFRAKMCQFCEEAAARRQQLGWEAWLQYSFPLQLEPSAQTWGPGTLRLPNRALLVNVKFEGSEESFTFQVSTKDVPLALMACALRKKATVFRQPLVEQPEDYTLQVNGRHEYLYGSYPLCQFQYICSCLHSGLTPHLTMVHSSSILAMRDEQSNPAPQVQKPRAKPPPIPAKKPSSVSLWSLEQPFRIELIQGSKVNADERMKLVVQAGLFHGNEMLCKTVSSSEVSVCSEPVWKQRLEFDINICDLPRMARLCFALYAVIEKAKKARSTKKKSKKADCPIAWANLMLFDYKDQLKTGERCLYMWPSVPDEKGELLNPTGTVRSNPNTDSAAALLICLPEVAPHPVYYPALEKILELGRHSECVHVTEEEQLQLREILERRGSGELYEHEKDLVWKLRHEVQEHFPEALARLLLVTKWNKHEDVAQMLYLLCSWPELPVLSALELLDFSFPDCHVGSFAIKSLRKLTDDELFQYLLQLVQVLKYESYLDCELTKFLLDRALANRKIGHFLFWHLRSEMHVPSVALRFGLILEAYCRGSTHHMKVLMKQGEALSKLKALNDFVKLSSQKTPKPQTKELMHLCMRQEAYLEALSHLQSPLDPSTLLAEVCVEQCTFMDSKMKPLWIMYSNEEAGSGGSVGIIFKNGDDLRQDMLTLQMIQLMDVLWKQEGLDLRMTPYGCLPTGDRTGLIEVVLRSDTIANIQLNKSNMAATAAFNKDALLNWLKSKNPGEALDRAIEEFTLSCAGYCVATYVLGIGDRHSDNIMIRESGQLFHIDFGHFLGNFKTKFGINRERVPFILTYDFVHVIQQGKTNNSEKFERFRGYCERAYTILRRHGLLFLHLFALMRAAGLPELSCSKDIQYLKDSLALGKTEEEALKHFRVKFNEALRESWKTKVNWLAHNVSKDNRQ

[5] = Cytotoxicity against human NZB5 cells assessed as inhibition of [3H]thymidine incorporation measured after 5 days; type: functional, cell-based; outline: as §2
[6] = Aqueous solubility of the compound; type: physicochemical; conditions: water
Outline: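 Solid mixed with water to make 2 mM, sonicated 15 min, centrifuged 13000 rpm for 6 min. Clear supernatant diluted 2-fold with water, recentrifuged and injected on HPLC. Peak area compared with a DMSO standard solution of the compound, correcting for dilution and injection volume.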

HCT-116 = test: Antitumor activity against human HCT116 cells xenografted in Rag1 knockout mouse assessed as tumor growth delay at 20 mg/kg, ip QD measured on day 10 relative to untreated control; type: functional; conditions: route intraperitoneal
Outline: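 Male Rag1−/− mice (age-matched, SPF) inoculated s.c. with 5 × 10⁶ HCT-116 cells in PBS. Dosing started at ~150 mm³ tumours: q.d. i.p. in 7.5% DMSO, 42.5% PEG-400, 20% 2-hydroxypropyl-β-cyclodextrin, 30% water; controls received vehicle. Volume = (L × w²) × π/6, measured three times weekly; bodyweight daily. Treatment stopped if mean weight loss >15%; 1-way ANOVA with Holm–Sidak.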

Sequence of Phosphatidylinositol 4,5-bisphosphate 3-kinase catalytic subunit alpha isoform (P42336 whole entry, canonical isoform): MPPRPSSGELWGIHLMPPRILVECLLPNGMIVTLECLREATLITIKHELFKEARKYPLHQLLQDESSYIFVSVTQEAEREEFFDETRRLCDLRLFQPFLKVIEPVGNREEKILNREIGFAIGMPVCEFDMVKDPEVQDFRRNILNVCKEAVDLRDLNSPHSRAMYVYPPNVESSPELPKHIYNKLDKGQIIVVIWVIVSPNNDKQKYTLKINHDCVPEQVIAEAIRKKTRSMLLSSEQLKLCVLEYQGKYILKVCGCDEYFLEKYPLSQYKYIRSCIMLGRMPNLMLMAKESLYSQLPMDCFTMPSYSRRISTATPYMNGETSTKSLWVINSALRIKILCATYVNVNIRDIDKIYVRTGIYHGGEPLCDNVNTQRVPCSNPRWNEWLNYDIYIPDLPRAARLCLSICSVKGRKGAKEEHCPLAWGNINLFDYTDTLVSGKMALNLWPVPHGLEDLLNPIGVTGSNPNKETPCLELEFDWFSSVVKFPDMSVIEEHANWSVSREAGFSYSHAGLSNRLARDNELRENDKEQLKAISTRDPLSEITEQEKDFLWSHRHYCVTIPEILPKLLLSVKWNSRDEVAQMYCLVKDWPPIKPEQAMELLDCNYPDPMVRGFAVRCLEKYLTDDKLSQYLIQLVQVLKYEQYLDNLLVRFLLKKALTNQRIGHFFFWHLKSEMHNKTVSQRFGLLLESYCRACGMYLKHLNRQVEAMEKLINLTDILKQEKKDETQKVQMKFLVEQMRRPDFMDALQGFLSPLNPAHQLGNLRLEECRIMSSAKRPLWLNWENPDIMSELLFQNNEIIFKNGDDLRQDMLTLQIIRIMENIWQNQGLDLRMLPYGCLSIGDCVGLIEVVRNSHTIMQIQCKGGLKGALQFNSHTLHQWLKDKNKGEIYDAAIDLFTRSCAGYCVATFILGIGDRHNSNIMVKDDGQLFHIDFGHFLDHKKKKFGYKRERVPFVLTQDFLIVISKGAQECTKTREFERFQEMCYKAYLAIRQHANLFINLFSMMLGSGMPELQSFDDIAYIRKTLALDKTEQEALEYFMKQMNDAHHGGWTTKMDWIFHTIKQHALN
Sequence of Phosphatidylinositol 4,5-bisphosphate 3-kinase catalytic subunit beta isoform (P42338 whole entry, canonical isoform): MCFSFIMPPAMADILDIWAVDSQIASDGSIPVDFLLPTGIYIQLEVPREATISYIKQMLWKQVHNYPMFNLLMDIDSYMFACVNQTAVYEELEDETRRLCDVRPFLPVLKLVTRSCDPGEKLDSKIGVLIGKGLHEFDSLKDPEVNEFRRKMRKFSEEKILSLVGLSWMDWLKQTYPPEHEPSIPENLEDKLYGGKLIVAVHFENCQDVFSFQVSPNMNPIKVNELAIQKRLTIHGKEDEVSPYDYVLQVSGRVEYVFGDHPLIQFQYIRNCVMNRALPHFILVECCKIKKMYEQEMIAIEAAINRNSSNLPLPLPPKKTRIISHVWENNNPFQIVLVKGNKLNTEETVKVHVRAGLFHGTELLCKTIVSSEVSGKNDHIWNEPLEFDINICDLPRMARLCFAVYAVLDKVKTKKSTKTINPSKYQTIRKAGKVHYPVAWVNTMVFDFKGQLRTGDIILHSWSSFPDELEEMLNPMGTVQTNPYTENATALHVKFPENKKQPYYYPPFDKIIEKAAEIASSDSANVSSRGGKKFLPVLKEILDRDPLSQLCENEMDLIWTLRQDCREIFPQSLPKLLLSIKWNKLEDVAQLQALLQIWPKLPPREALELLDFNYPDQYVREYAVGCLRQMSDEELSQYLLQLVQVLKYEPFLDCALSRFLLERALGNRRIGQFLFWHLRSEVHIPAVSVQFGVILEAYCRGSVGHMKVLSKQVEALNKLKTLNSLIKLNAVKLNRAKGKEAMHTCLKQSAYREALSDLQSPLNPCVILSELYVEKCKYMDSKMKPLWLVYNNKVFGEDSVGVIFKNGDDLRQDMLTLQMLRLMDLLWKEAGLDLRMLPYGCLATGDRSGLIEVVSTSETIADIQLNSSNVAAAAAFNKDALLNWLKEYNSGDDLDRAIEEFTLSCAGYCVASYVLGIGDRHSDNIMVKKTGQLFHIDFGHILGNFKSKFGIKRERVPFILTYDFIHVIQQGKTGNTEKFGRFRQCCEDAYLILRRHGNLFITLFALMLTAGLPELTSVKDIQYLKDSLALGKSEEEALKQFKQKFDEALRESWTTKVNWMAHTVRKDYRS

SMILES	IC50 [1] [nM]	IC50 [2] [nM]	IC50 [3] [nM]	IC50 [4] [nM]	IC50 [5] [nM]	solubility [6] [µg/mL]	Activity (HCT-116) [%]
CN(/N=C/c1cnn2ccc(C#N)cc12)S(=O)(=O)c1cc([N+](=O)[O-])ccc1Cl	0.5	350	64	24	880		
Cc1ccc(C(=O)O)cc1S(=O)(=O)N(C)/N=C/c1cnn2ccc(C#N)cc12	> 1000	> 20000	> 1000	> 1000	> 20000		
Cc1ccccc1S(=O)(=O)N(C)/N=C/c1cnn2ccc(C#N)cc12	700	12000	> 1000	2000	> 20000		
Cc1ccc(S(C)(=O)=O)cc1S(=O)(=O)N(C)/N=C/c1cnn2ccc(C#N)cc12	350	620	830	200	500		
Cc1ccc(N)cc1S(=O)(=O)N(C)/N=C/c1cnn2ccc(C#N)cc12	> 1000		> 1000	> 1000			
Cc1ccc(Cl)cc1S(=O)(=O)N(C)/N=C/c1cnn2ccc(C#N)cc12	13	540	360	230	670		
CN(C)c1ccc([N+](=O)[O-])cc1S(=O)(=O)N(C)/N=C/c1cnn2ccc(C#N)cc12	2.2	100	44	24	40	0.5 (≈ 1.17 µM)	
Cc1ccc([N+](=O)[O-])cc1S(=O)(=O)N(C)/N=C/c1cnn2ccc(C#N)cc12		1400				0.1 (≈ 0.251 µM)	21.2
Cc1ccc([N+](=O)[O-])cc1S(=O)(=O)N(CCN1CCOCC1)/N=C/c1cnn2ccc(C#N)cc12	4.5	540	230	10	500		
CN(/N=C/c1cnn2ccc(C#N)cc12)S(=O)(=O)c1cc([N+](=O)[O-])ccc1F	4.7	400	44	120	480		
Cc1ccc([N+](=O)[O-])cc1CN(C)/N=C/c1cnn2ccc(C#N)cc12	40	1900	79	37	1700		
Cc1ccc(C)c(S(=O)(=O)N(C)/N=C/c2cnn3ccc(C#N)cc23)c1	100	880	> 1000	> 1000	2100		
CC(C)c1ccc([N+](=O)[O-])cc1S(=O)(=O)N(C)/N=C/c1cnn2ccc(C#N)cc12	1.8	260	300	39	180		
Cc1c([N+](=O)[O-])cccc1S(=O)(=O)N(C)/N=C/c1cnn2ccc(C#N)cc12	> 1000	> 20000	> 1000	> 1000	> 20000		
Cc1ccc([N+](=O)[O-])cc1S(=O)(=O)N(CCN(C)C)/N=C/c1cnn2ccc(C#N)cc12	77	390	490	180	360		
COc1ccc([N+](=O)[O-])cc1S(=O)(=O)N(C)/N=C/c1cnn2ccc(C#N)cc12	0.8	50	63	22	90	0.2 (≈ 0.483 µM)	
Cc1ccc(C(F)(F)F)cc1S(=O)(=O)N(C)/N=C/c1cnn2ccc(C#N)cc12	21	1300	60	35	980		

SMILES	IC50 [1] [nM]	IC50 [2] [nM]	IC50 [3] [nM]	IC50 [4] [nM]	IC50 [5] [nM]	solubility [6] [µg/mL]	Activity (HCT-116) [%]
CC(=O)Nc1ccc(C)c(S(=O)(=O)N(C)/N=C/c2cnn3ccc(C#N)cc23)c1	> 1000	> 20000	> 1000	> 1000	> 20000		
CCN(CC)CCN(/N=C/c1cnn2ccc(C#N)cc12)S(=O)(=O)c1cc([N+](=O)[O-])ccc1C	82	1700	> 1000	110	3500		
Cc1ccc(NC(=O)C(F)(F)F)cc1S(=O)(=O)N(C)/N=C/c1cnn2ccc(C#N)cc12	> 1000	9100	> 1000	> 1000	2300		
Cc1ccc([N+](=O)[O-])cc1S(=O)(=O)N(CCN1CCCCC1)/N=C/c1cnn2ccc(C#N)cc12	140	490	> 1000	89	1100		
CN(/N=C/c1cnn2ccc(C#N)cc12)C(=O)c1cccc([N+](=O)[O-])c1	11	6000	67	16	1800		
CN(/N=C/c1cnn2ccc(C#N)cc12)S(=O)(=O)c1cccc([N+](=O)[O-])c1	36	690	1200	410	380		
CCc1ccc([N+](=O)[O-])cc1S(=O)(=O)N(C)/N=C/c1cnn2ccc(C#N)cc12	1.5	80	280	13	170		
Cc1cccc([N+](=O)[O-])c1S(=O)(=O)N(C)/N=C/c1cnn2ccc(C#N)cc12	14	7600	340	100	3700		
Cc1ccc(Br)cc1S(=O)(=O)N(C)/N=C/c1cnn2ccc(C#N)cc12	13	570	620	180	700		
CCN(/N=C/c1cnn2ccc(C#N)cc12)S(=O)(=O)c1cc([N+](=O)[O-])ccc1C	0.5	90	62	9.3	30	0.2 (≈ 0.485 µM)	
Cc1ccc(F)cc1S(=O)(=O)N(C)/N=C/c1cnn2ccc(C#N)cc12	55	14000	550	310	> 20000		
Cc1ccc([N+](=O)[O-])cc1C(=O)N(C)/N=C/c1cnn2ccc(C#N)cc12	17	> 20000	68	8.6	> 20000		
Cc1ccc(C#N)cc1S(=O)(=O)N(C)/N=C/c1cnn2ccc(C#N)cc12	2.4	210	130	59	280		
COC(=O)c1ccc(C)c(S(=O)(=O)N(C)/N=C/c2cnn3ccc(C#N)cc23)c1	990	1900	> 1000	400	2400		
Cc1cc([N+](=O)[O-])ccc1S(=O)(=O)N(C)/N=C/c1cnn2ccc(C#N)cc12	65	> 20000	> 1000	> 1000	> 20000		
Cc1ccc([N+](=O)[O-])cc1S(=O)(=O)N(Cc1ccccc1)/N=C/c1cnn2ccc(C#N)cc12	27	2500	> 1000	32			
